NR2E3 ag-1 = NR2E3 agonists in two-hybrid cells, primary screen, cell-based, luminescence, CHO-S, Gal4-NCOR/VP16-NR2E3; Photoreceptor-specific nuclear receptor (Homo sapiens), Q9Y5X4; luciferase; inhibition of corepressor binding, % at 3.98 µM; 360,000 tested, 0.35% active;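 active means inhibition above the mean of all tested compounds plus 3 SD, cut at about 70% in these data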;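 further: 0% = DMSO with NR2E3 transfected cells and 100% = cells lacking NR2E3 construct; higher means lower luciferase signal from less NR2E3 corepressor binding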
NR2E3 ag-2 = inhibitors of NR2E3-RetCOR corepressor binding, primary screen, NR2E3 agonist project, biochemical, TR-FRET, GST-NR2E3, biotin-RetCOR; Photoreceptor-specific nuclear receptor (Homo sapiens), Q9Y5X4; 1536-well; inhibition of corepressor binding, % at 4.78 µM; 320,000 tested, 0.12% active; AID 2300, 2010;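 active means percent inhibition above the cutoff of mean plus 3 SD of all tested compounds, set per screening campaign, cut at about 20% in these data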;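 further: 0% = DMSO wells and 100% = biotin wells as full block of FRET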
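System: GST-tagged NR2E3 plus biotinylated RetCOR corepressor; Amount: 1.35 nM GST-tagged NR2E3 final; Dosing: single nominal compound dose of 4.8 µM; Schedule: 5 h incubation at 4 °C; Technique: TR-FRET with europium anti-GST and streptavidin-D2, 340 nm excitation; Controls: biotin wells as high control, 0.6% DMSO wells as low control.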
SMARCA2 act = SMARCA2 (BRM) function activators, primary screen, cell-based, luminescence, high throughput | MG213 cells, MMTV-luciferase reporter, dexamethasone, overnight | activation, % at 9.1 µM | 370,000 tested, 1% active; in the data active means activation above about 7.8%;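 further: 0% = vehicle wells and 100% = reference activator wells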
DAX1 inh-1 = DAX1 (NR0B1) inhibitors, primary screen, cell-based, HEK293, Gal4-DAX1, luciferase luminescence; HEK293 Gal4-DAX1 luciferase reporter; Nuclear receptor subfamily 0 group B member 1 (Homo sapiens), P51843; 340,000 tested, 0.99% active; inhibition, % at 6.75 µM;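 active means inhibition above the mean over all tested compounds plus 3 SD, cut at about 4.2% in these data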;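 further: 0% = DAX1-transfected cells with DMSO and 100% = empty-vector control cells with DMSO; inhibition shows as a rise in luminescence from relieved DAX1 repression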
Target sequence (P51843 207-470 limits assumed): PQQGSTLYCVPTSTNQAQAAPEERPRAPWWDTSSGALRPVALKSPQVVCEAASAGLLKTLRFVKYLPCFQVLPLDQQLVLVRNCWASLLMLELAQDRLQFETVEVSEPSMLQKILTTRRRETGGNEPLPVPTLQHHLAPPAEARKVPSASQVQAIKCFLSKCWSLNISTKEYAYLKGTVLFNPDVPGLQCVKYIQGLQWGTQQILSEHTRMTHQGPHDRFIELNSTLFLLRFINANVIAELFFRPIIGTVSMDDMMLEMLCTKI
DAX1 inh-2 = DAX1 (NR0B1) inhibitors on StAR promoter, primary screen, cell-based, luminescence, SF-1 (NR5A1), full-length DAX-1. HEK293T StAR-luciferase reporter, SF-1/DAX-1 repression relief. inhibition, % at 6.8 µM. 370,000 tested, 1.1% active. AID 652010, 2013;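 active means inhibition above the mean over all tested compounds plus 3 SD, cut at about 3.6% in these data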;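 further: 0% = DAX-1 cells with DMSO and 100% = cells lacking DAX-1 with DMSO; higher inhibition means more luminescence from relief of DAX-1 repression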
JMJD2C inh = inhibitors of GASC-1 histone demethylase, primary screen, biochemical, fluorescence, DELFIA europium; inhibition, % at 2.35 µM; GST-JMJD2C(1-420) H3K9me3 demethylation; 330,000 tested, 0.069% active;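 active means more than half of a compound's replicate wells show inhibition beyond 50%, single wells judged on their own value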;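 further: signal counts dimethyl H3K9 product captured on neutravidin plate; 0% = median of DMSO wells and 100% = 0.3 times that DMSO median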
Active calls of the source: *; . = no result given. Rows were chosen to be rich in hits. Some 3.2% of all compounds tested hit in one or more screens of this group.

SMILES | NR2E3 ag-1 | NR2E3 ag-2 | SMARCA2 act | DAX1 inh-1 | DAX1 inh-2 | JMJD2C inh
Fc1ccccc1Cn1ccc2ccc(-c3ccc4ccn(Cc5ccccc5)c4c3)cc21 | . | . | -1 | . | 2 | .
O=C(NC1CCCCN(Cc2cccc(Cl)c2)C1=O)c1cccc(F)c1 (stereo not drawn) | . | . | -5 | . | 0 | .
OC(c1ccccc1)(c1ccccc1)C1CCN(CCCNc2ccc(C(F)(F)F)cc2)CC1 | . | . | -7 | . | 0 | .
CCOC(=O)[C@]12CCCC3=C1N(CCC3)C(=O)[C@@H](CC(=O)N1CCN(C(=O)c3ccco3)CC1)C2 | . | . | -3 | . | 0 | .
CC(C)[C@H](NC(=O)c1ccccc1Cl)C(=O)Nc1nc(-c2ccccn2)cs1 | 17 | 3 | -4 | -1 | -3 | -12
CCOC(=O)[C@@]12CCC3=C1N(CCC3)C(=O)[C@H](CC(=O)NCc1cccc(C(F)(F)F)c1)C2 | . | . | -3 | . | -2 | .
O=C(Nc1cccnc1)c1ccc([N+](=O)[O-])o1 | -20 | 0 | 7.8* | 0 | -1 | -20
COc1ccc2oc(C(=O)OCC(=O)N3CCN(C(C)=O)CC3)c(C)c2c1 | -31 | -3 | -1 | -1 | 0 | -1
CC(=O)c1ccc(NC(=O)CC(C)S(=O)(=O)c2ccc3c(c2)CCN3C(C)=O)cc1 (stereo not drawn) | -44 | 0 | -2 | 0 | 4.1* | -2
Cn1c(/C(C#N)=C/c2ccc(O)cc2)nc2ccccc21 | -49 | -1 | 6 | 5.5* | 1 | -2
O=c1c(-c2ccccc2)c[nH]n1-c1cccc([N+](=O)[O-])c1 | -86 | -8 | 1 | 8.3* | 2 | -12
CCCN(CC(=O)Nc1ccccc1C)C(=O)c1ccc(Cl)c(S(=O)(=O)N2CCCC2)c1 | 1 | 2 | -4 | 5.3* | 2 | -4
Cc1ccc(O)c(-c2cc(-c3cccc(F)c3)n[nH]2)c1 | -77 | 0 | 4 | 0 | 1 | 4
O=C(Nc1cccc(Br)c1)OC1CC2CC1[C@H]1CCCCN1C2 (stereo partly drawn) | . | . | -3 | . | -1 | .
CCOc1ccc(N2C(=O)c3ccccc3C2O)cc1 (stereo not drawn) | -114 | 3 | 4 | 2 | 3.8* | 2
CCC(CO)Nc1ccn2nc(-c3cccc(Cl)c3)cc2n1 (stereo not drawn) | -111 | . | 2 | . | 3.9* | .
CCc1ccc(N2CC34C=CC(O3)C(C(=O)OC)C4C2=O)cc1 (stereo not drawn) | -18 | -1 | 0 | 4.4* | 1 | -5
CN(NC1OC(=O)c2ccccc21)c1ccccc1[N+](=O)[O-] (stereo not drawn) | 5 | -3 | 2 | 8.0* | 0 | -16
CCCCNC(=O)C[C@H]1C[C@@]2(C(=O)OC)C(=C[C@H](C(C)C)O[C@@H]2C2CC2)N(Cc2ccc3c(c2)OCO3)C1=O | . | . | -4 | . | 0 | .
O=C(N/N=C/c1ccoc1)c1ccccc1O | -54 | 1 | 1 | 1 | 3.7* | 4
CN1C(=O)Nc2cccc3cccc1c23 | -12 | -5 | -2 | 4.4* | 0 | -4
CC(=O)Nc1ccc(C(=O)N/N=C/c2cc(Br)cc(Br)c2O)cc1 | -25 | 0 | -3 | 0 | 0 | 0
COc1cccc(/C=C2\CC3(OC(=O)C(C)(C)C)CCCN2C3)c1 (stereo not drawn) | . | . | -3 | . | 1 | .
COc1ccc(NC(=O)C/C(C)=N/NC(=O)C(=O)NC(C)C)c(OC)c1 | 4 | 2 | 7.9* | 0 | 0 | -1
Cc1cc(-n2c(C)cc(C(=O)COc3ccccc3[N+](=O)[O-])c2C)no1 | -46 | 1 | -1 | 2 | 0 | 11
N#Cc1cccc(C(=O)N2CCC(Oc3cccnc3)CC2)c1 | . | . | 2 | . | -1 | .
O=C(c1ccccc1)c1coc2ccc(O)c(Cl)c12 | -72 | -3 | 1 | 3 | 1 | 2
COc1ccc2c(c1)c(=O)oc1cc(OCC(=O)NC3CCCCC3)ccc12 | 7 | 2 | 1 | 5.9* | 0 | -7
